Activity calls are given as the source filed them. The calls are words filed in the database; no cut-off is given here.
How the values were obtained:
THP-1 [1] = assay: Effect on MAN2A1 protein expression in human THP1 cells at 10 uM after 24 hrs by proteome analysis relative to control; format: functional
Method in brief: (§1)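 PMA-differentiated THP-1 macrophages given 10 μM compound or DMSO for 24 h, then lysed in TRIzol. Proteins reduced with DTT, alkylated with iodoacetamide, digested with trypsin (1:50 w/w) for 16 h at 30 °C. Biological replicates pooled, analysed by LC-MS/MS on an Orbitrap Velos Pro with a 4 h gradient, FDR ≤0.05. Only unique peptides used; log2 peptide ratios averaged per protein and tested by one-sample t test versus vehicle.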

[2] = Upregulation of ABCA1 mRNA expression in human THP1 cells at 10 uM after 24 hrs by qPCR method relative to control; format: functional, cell-based; conditions: THP-1
Method in brief: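 THP-1 macrophages treated for 24 h with 10 μM compound, 10 μM pioglitazone or DMSO. Total RNA extracted and converted to cDNA; ABCA1 or ABCG1 measured by SYBR Green qPCR and expressed relative to 18S. Mean ± SD of four independent experiments; one-way ANOVA with Bonferroni test against DMSO.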

THP-1 [3] = assay: Effect on ART4 protein expression in human THP1 cells at 10 uM after 24 hrs by proteome analysis relative to control; format: functional; method in brief: as §1
THP-1 [4] = assay: Effect on DNAH9 protein expression in human THP1 cells at 10 uM after 24 hrs by proteome analysis relative to control; format: functional; method in brief: as §1
THP-1 [5] = assay: Effect on P4HTM protein expression in human THP1 cells at 10 uM after 24 hrs by proteome analysis relative to control; format: functional; method in brief: as §1
THP-1 [6] = assay: Effect on DBI protein expression in human THP1 cells at 10 uM after 24 hrs by proteome analysis relative to control; format: functional; method in brief: as §1
THP-1 [7] = assay: Induction of apo-A1-mediated cholesterol efflux from [3H]-cholesterol labeled human THP1 cells preincubated for 24 hrs followed by apo A1 addition measured after 6 hrs by scintillation counting method; format: functional, cell-based
Method in brief: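 Differentiated THP-1 macrophages loaded with [3H]-cholesterol for 24 h in the presence of compound, or pioglitazone 10 μM as positive control. Medium then replaced with serum-free RPMI containing compound, with or without acceptor (10 μg/mL apo A1 or 1% human plasma from fasted volunteers), for 6 h. Efflux % = extracellular/total cpm with acceptor minus without acceptor, ×100, by scintillation counting. Three independent experiments.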

THP-1 [8] = assay: Effect on SPCS1 protein expression in human THP1 cells at 10 uM after 24 hrs by proteome analysis relative to control; format: functional; method in brief: as §1
THP-1 [9] = assay: Effect on MYL12B protein expression in human THP1 cells at 10 uM after 24 hrs by proteome analysis relative to control; format: functional; method in brief: as §1
THP-1 [10] = assay: Effect on HIST1H2AB protein expression in human THP1 cells at 10 uM after 24 hrs by proteome analysis relative to control; format: functional; method in brief: as §1
THP-1 [11] = assay: Effect on BHLHA15 protein expression in human THP1 cells at 10 uM after 24 hrs by proteome analysis relative to control; format: functional; method in brief: as §1
THP-1 [12] = assay: Effect on MCM9 protein expression in human THP1 cells at 10 uM after 24 hrs by proteome analysis relative to control; format: functional; method in brief: as §1
THP-1 [13] = assay: Effect on PTPRC protein expression in human THP1 cells at 10 uM after 24 hrs by proteome analysis relative to control; format: functional; method in brief: as §1
THP-1 [14] = assay: Effect on PLAUR protein expression in human THP1 cells at 10 uM after 24 hrs by proteome analysis relative to control; format: functional; method in brief: as §1
THP-1 [15] = assay: Effect on ATP13A3 protein expression in human THP1 cells at 10 uM after 24 hrs by proteome analysis relative to control; format: functional; method in brief: as §1
THP-1 [16] = assay: Effect on SMO protein expression in human THP1 cells at 10 uM after 24 hrs by proteome analysis relative to control; format: functional; method in brief: as §1
THP-1 [17] = assay: Effect on MYL12A protein expression in human THP1 cells at 10 uM after 24 hrs by proteome analysis relative to control; format: functional; method in brief: as §1
THP-1 [18] = assay: Effect on RAB4A protein expression in human THP1 cells at 10 uM after 24 hrs by proteome analysis relative to control; format: functional; method in brief: as §1
THP-1 [19] = assay: Suppression of ABCA1 mRNA degradation in human THP1 cells at 10 uM in presence of de novo gene transcription inhibitor actinomycin D at 2 hrs by qPCR method; format: functional, cell-based
Method in brief: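 Differentiated THP-1 macrophages treated with 10 μM compound or DMSO for 24 h, then given 5 μg/mL actinomycin D and lysed at set time points. Total RNA extracted and reverse-transcribed; ABCA1 mRNA measured by SYBR Green qPCR normalised to 18S. Four independent experiments.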

THP-1 [20] = assay: Effect on TARBP1 protein expression in human THP1 cells at 10 uM after 24 hrs by proteome analysis relative to control; format: functional; method in brief: as §1
THP-1 [21] = assay: Effect on PAIP2 protein expression in human THP1 cells at 10 uM after 24 hrs by proteome analysis relative to control; format: functional; method in brief: as §1
THP-1 [22] = assay: Effect on CPA3 protein expression in human THP1 cells at 10 uM after 24 hrs by proteome analysis relative to control; format: functional; method in brief: as §1
THP-1 [23] = assay: Effect on LAMP1 protein expression in human THP1 cells at 10 uM after 24 hrs by proteome analysis relative to control; format: functional; method in brief: as §1
THP-1 [24] = assay: Effect on TOMM20 protein expression in human THP1 cells at 10 uM after 24 hrs by proteome analysis relative to control; format: functional; method in brief: as §1
THP-1 [25] = assay: Effect on SHMT1 protein expression in human THP1 cells at 10 uM after 24 hrs by proteome analysis relative to control; format: functional; method in brief: as §1
[26] = Cytotoxicity against human THP1 cells assessed as decrease in cell viability at 1 to 20 uM after 24 hrs by resazurin assay; format: toxicity, cell-based; conditions: thp-1, 24 h
Method in brief: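 THP-1 cells kept in RPMI-1640 with 10% heat-inactivated FBS, penicillin/streptomycin and 2 mM L-glutamine, then differentiated to macrophages with 200 nM PMA for 72 h. Exposed to compound for 24 h. Viability read by resazurin conversion as fluorescence (ex 535 nm, em 580 nm). Digitonin 50 μg/mL served as cytotoxic control. Mean ± SD of four independent experiments; one-way ANOVA with Bonferroni test against DMSO.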

## C/C=C(/C)C(=O)OC[C@H]1[C@@H](Cc2ccc(OC)c(OC)c2)CO[C@@H]1c1ccc(OC)c(OC)c1
THP-1 [1]
  fold change (FC): 2
[2]
  fold change (FC): 2.4
THP-1 [3]
  fold change (FC): 1.6
THP-1 [4]
  fold change (FC): 0.4
THP-1 [5]
  fold change (FC): 0.6
THP-1 [6]
  fold change (FC): 1.6
THP-1 [7]
  Activity: Dose-dependent effect
THP-1 [8]
  fold change (FC): 1.6
THP-1 [9]
  fold change (FC): 2
THP-1 [10]
  fold change (FC): 0.6
THP-1 [11]
  fold change (FC): 0.7
THP-1 [12]
  fold change (FC): 1.9
THP-1 [13]
  fold change (FC): 1.7
THP-1 [14]
  fold change (FC): 1.5
THP-1 [15]
  fold change (FC): 1.7
THP-1 [16]
  fold change (FC): 2.1
THP-1 [17]
  fold change (FC): 2.2
THP-1 [18]
  fold change (FC): 1.9
THP-1 [19]
  Activity: Active
THP-1 [20]
  fold change (FC): 0.6
THP-1 [21]
  fold change (FC): 1.7
THP-1 [22]
  fold change (FC): 1.7
THP-1 [23]
  fold change (FC): 1.8
THP-1 [24]
  fold change (FC): 1.6
THP-1 [25]
  fold change (FC): 1.8
[26]
  Activity: Non-Toxic

Source: ChEMBL document CHEMBL3861960, “Leoligin, the Major Lignan from Edelweiss (Leontopodium nivale subsp. alpinum), Promotes Cholesterol Efflux from THP-1 Macrophages” (J Nat Prod, 2016)
